Publication PMC2865185 (The FEBS journal, 2009)
Changes are numbered by the printed parent chain. Like-named read-outs stand apart in the source and are kept apart here.

Key:
[1] = tested on: EphA3 kinase domain; conditions: juxtamembrane peptide, ref [20], cited from earlier work
[2] = target: T1, EphA3(N830A) (Homo sapiens, UniProt P29320, N830A); experiment: ADP-Quest kinase assay, EphA3 N830A mutant; format: biochemical; conditions: for kcat/Km / Km / kcat: 200 µM ATP, room temperature, ADP-Quest; for Km / kcat: peptide 1 to 4000 µM, ± SD from two independent experiments, in duplicate
T1 sequence (P29320 621-882 N830A limits assumed): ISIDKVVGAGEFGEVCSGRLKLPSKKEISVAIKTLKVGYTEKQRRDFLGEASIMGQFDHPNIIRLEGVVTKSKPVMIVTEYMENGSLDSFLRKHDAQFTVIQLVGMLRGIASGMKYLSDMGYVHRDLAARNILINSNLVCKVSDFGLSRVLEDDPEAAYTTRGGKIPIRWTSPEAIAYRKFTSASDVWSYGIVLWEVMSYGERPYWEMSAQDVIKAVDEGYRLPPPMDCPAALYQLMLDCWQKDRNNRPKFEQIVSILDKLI
Procedure, shortened: (§1)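 EphA3 kinase domain, wild-type or point mutant made by site-directed mutagenesis, expressed in E. coli BL21 Gold (DE3). His-tag purified, thrombin-cleaved, gel-filtered, then autophosphorylated with 10 mM each ATP and MgCl2; free nucleotide removed by anion exchange. ADP-Quest fluorescence (ex 530/em 590 nm) at room temperature. Peptide 1–4000 µM, ATP 200 µM, enzyme 10 nM–5 µM. Duplicates, background-ADP corrected. Km/Vmax from Michaelis–Menten fit; SD from two independent experiments.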

[3] = target: T2, EphA3(K785E) (Homo sapiens, UniProt P29320, K785E); experiment: ADP-Quest kinase assay, EphA3 K785E mutant; format: biochemical
T2 sequence (P29320 577-947 K785E limits assumed): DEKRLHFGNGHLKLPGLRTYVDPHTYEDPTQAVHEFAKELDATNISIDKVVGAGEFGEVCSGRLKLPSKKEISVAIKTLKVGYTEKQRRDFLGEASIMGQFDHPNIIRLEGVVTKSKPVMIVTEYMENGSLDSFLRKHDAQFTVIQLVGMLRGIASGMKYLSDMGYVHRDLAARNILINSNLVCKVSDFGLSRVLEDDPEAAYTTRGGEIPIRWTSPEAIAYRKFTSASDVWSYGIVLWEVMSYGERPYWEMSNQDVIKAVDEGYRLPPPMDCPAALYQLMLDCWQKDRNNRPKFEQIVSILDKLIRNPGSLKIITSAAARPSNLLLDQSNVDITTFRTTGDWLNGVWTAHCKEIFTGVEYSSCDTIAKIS
Procedure, shortened: as §1

[4] = target: T3, EphA3 kinase domain (wild-type) (Homo sapiens, UniProt P29320); experiment: ADP-Quest kinase assay, wild-type EphA3 kinase domain; format: biochemical; conditions: for kcat/Km / kcat: 200 µM ATP, room temperature, ADP-Quest; for kcat: ± SD from two independent experiments, in duplicate
T3 sequence (P29320 621-882 limits assumed): T1 sequence (P29320 621-882 N830A limits assumed) with A210N
Procedure, shortened: as §1

[5] = target: T4, EphA7 (Homo sapiens, UniProt Q15375); experiment: Isoform specificity of EPHOPT, EphA7; format: biochemical; conditions: in words; EphA7, non-arginine at position 782
T4 sequence (Q15375 633-894 limits assumed): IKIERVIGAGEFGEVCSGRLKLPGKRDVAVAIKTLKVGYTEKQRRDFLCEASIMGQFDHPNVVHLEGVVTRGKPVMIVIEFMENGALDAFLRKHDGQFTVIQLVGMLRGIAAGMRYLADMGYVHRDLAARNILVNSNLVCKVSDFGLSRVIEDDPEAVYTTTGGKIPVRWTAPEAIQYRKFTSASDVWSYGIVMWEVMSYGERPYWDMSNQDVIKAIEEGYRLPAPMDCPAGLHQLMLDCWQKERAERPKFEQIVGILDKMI
Procedure, shortened: (§2)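 Each kinase prepared by target. EphA5, EphA7 and EphB3 were autophosphorylated with 10 mM each ATP and MgCl2, then freed of nucleotide by anion exchange. EphB2 and EphB4 were bought in active form and used unmodified. ADP-Quest fluorescence read-out (ex 530/em 590 nm) at room temperature. Peptide substrate 1–4000 µM, ATP 200 µM, enzyme 10 nM–5 µM. Duplicates, background-corrected. Kinetic constants from Michaelis–Menten fit.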

[6] = target: T5, EphB3 (Homo sapiens, UniProt P54753); experiment: Isoform specificity of EPHOPT, EphB3; format: biochemical; conditions: in words
T5 sequence (P54753 633-896 limits assumed): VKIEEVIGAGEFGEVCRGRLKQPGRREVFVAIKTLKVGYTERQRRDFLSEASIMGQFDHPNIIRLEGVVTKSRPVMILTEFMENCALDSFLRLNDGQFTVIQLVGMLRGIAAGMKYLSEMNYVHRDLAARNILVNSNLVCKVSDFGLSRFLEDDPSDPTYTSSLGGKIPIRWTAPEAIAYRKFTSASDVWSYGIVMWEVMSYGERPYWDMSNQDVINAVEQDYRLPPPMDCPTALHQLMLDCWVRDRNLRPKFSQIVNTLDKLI
Procedure, shortened: as §2

[7] = target: T6, EphB4 (Homo sapiens, UniProt P54760); experiment: Isoform specificity of EPHOPT, EphB4; format: biochemical; conditions: in words; EphB4, non-arginine at position 782
T6 sequence (P54760 615-899 limits assumed): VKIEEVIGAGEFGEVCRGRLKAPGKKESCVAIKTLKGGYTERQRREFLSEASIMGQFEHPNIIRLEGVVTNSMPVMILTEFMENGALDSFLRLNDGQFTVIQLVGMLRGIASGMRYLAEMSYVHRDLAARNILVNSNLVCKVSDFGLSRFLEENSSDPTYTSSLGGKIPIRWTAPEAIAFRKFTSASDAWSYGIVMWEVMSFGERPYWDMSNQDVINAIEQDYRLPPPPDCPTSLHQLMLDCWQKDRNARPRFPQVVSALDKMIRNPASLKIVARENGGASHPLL
Procedure, shortened: as §2

[8] = target: T7, EphB2 (Homo sapiens, UniProt P29323); experiment: Isoform specificity of EPHOPT, EphB2; format: biochemical; conditions: in words; EphB2, non-arginine at position 782
T7 sequence (P29323 621-884 limits assumed): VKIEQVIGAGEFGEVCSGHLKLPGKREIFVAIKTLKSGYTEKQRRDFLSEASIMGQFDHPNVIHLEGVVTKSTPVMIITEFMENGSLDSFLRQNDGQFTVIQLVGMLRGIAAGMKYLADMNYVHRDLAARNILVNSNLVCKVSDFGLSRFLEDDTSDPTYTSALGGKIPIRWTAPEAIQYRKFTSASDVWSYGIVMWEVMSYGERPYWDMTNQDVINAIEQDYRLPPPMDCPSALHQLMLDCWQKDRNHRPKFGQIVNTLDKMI
Procedure, shortened: as §2

[9] = tested on: EphA5, EphA7, EphB3, EphB4, EphB2 (relative to EphA3); experiment: Isoform specificity of EPHOPT, other EPH kinase domains; format: biochemical
Procedure, shortened: as §2

[10] = Aqueous solubility of peptide; format: physicochemical; conditions: aqueous buffer
[11] = EphA3(K785E), 200 µM ATP, room temperature, ADP-Quest, ± SD from two independent experiments, in duplicate
[12] = EphA3 K785E mutant, 200 µM ATP, room temperature, ADP-Quest
[13] = EphA3 K785E mutant, peptide 1 to 4000 µM, 200 µM ATP, room temperature, ADP-Quest, ± SD from two independent experiments, in duplicate
[14] = EphA3(N830A) relative to wild-type
[15] = relative to juxtamembrane peptide

D^598PHTYEDPTQ^606 [juxtamembrane EphA3 peptide]
Km ([1]; EphA3 kinase domain): 1000 ± 20 µM | catalytic efficiency ([1]; EphA3 kinase domain): 200 min⁻¹ mM⁻¹ | kcat ([1]; EphA3 kinase domain): 199 ± 9 min⁻¹ | kcat ([1]; quoted for comparison with EPHOPT): 199 per minute

KQWDNYEFIW [OPTYF]
weaker affinity (relative to EPHOPT) ([2]; EphA3(N830A), OPTYF versus EPHOPT): 5 -fold | kcat/Km ([2]; EphA3 N830A mutant): 3280 M⁻¹ s⁻¹ | Km ([2]; EphA3 N830A mutant): 152 ± 35 µM | kcat ([2]; EphA3 N830A mutant): 0.5 ± 0.0233 s⁻¹ | kcat/Km ([3]; EphA3(K785E), 200 µM ATP, room temperature, ADP-Quest): 0.155 µM/min | kcat [3, 11]: 0.383 ± 0.13 s⁻¹ | kcat/Km [3, 12]: 2580 M⁻¹ s⁻¹ | kcat [3, 13]: 0.383 ± 0.13 s⁻¹ | kcat/Km [4]: 233880 M⁻¹ s⁻¹ | kcat [4]: 421 ± 30 min⁻¹ | kcat ([4]; peptide 1 to 4000 µM): 421 ± 30 min⁻¹ | relative change in Km ([4]; relative to EPHOPT): ~ 2 -fold | relative change in kcat ([4]; relative to EPHOPT): ~ 2 -fold

KQWDNYEKIW [OPTYK]
kcat/Km [4]: 34270 M⁻¹ s⁻¹ | kcat ([4]; peptide 1 to 4000 µM): 220 ± 27 min⁻¹

KQWDNYEpYIW [EPHOPT]
catalytic efficiency (EphA7) [5]: lower catalytic efficiencies | catalytic efficiency of EphB3 relative to EphA5 [6]: nearly as efficient as EphA5 | substrate affinity at EphB3 relative to EphA3 [6]: nearly identical substrate affinity as EphA3 | decrease in catalytic efficiency [2, 14]: more than one order of magnitude decrease | decrease in kcat/Km [2, 14]: 56 -fold | kcat/Km ([2]; EphA3(N830A)): 0.835 µM/min | kcat/Km ([2]; EphA3 N830A mutant): 13900 M⁻¹ s⁻¹ | Km ([2]; EphA3 N830A mutant): 39.5 ± 0.7 µM | kcat ([2]; EphA3 N830A mutant): 0.55 ± 0.0233 s⁻¹ | decrease in catalytic efficiency ([3]; EphA3(K785E) relative to wild-type): 260 -fold | negative effect on Km ([3]; EphA3(K785E) relative to wild-type enzyme): about an order of magnitude | kcat [3, 11]: 0.567 ± 0.012 s⁻¹ | kcat/Km [3, 12]: 3020 M⁻¹ s⁻¹ | Km [3, 13]: 188 ± 64 µM | kcat [3, 13]: 0.567 ± 0.012 s⁻¹ | catalytic efficiency (EphB4) [7]: lower catalytic efficiencies | kcat/Km [4]: 787030 M⁻¹ s⁻¹ | kcat [4]: 850 ± 44 per minute | kcat ([4]; peptide 1 to 4000 µM): 850 ± 44 min⁻¹ | drop in Km [4, 15]: almost two orders of magnitude | increase in catalytic efficiency [4, 15]: over 200 -fold | increase in kcat [4, 15]: 4 -fold | catalytic efficiency (EphB2) [8]: lower catalytic efficiencies | rank order of catalytic efficiency across isoforms ([9]; EphA3 and five other EPH kinases, Supplemental Table S2): EphA3>EphA5≅EphB3>>EphA7≅EphB4>>EphB2 | selectivity for EphA3 over other EPH kinases ([9]; in words): mildly to strongly selective for EphA3 | solubility [10]: ≥ 100000 µM
